This is an account of results in ChEMBL document CHEMBL1765035, “Radiosynthesis and in vivo evaluation of 1-[18F]fluoroelacridar as a positron emission tomography tracer for P-glycoprotein and breast cancer resistance protein” (Bioorg Med Chem, 2011).

In data set [1] the test system is Brain. The experiment in a line: Drug uptake in Sprague-Dawley rat brain at 33 +/- 3 MBq, iv administered 60 mins before 5 mg/kg, iv elacridar injection measured after 0.9 to 1.3 mins. In kind it is ADME, organism-based. Also on record: dose 5 mg/kg, route intravenous. As to conditions: in vivo. In short, it runs like this: (§1)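 Isoflurane-anaesthetised female Sprague Dawley rats (n=3, warmed about 38°C), femoral catheters. [18F] tracer given i.v. (33±3 MBq), followed by a dynamic 150 min microPET scan. […] Whole brain or humerus outlined on summation images; time-activity curves given as SUV (mean±SD).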

For data set [2], the system named is Brain. The experiment in a line: Drug uptake in Sprague-Dawley rat brain at 33 +/- 3 MBq, iv administered 60 mins before 5 mg/kg, iv elacridar injection measured after 25 mins. In kind it is ADME, organism-based. Also noted: dose 5 mg/kg, route intravenous. The conditions noted are these: in vivo. In short, it runs like this: as §1
Data set [3] has as its system Brain. The experiment in a line: Drug uptake in Sprague-Dawley rat brain at 33 +/- 3 MBq, iv administered 60 mins before 5 mg/kg, iv elacridar injection measured after 140 mins. In kind it is ADME, organism-based. Also on record: dose 5 mg/kg, route intravenous. As to conditions: in vivo. In short, it runs like this: as §1
Data set [4] is described as follows: Drug uptake in Sprague-Dawley rat humerus after 1.8 mins in presence of 5 mg/kg elacridar. Also on record: dose 5 mg/kg. In kind it is ADME, organism-based. As to conditions: in vivo, 0.03 h. In short, it runs like this: as §1
A short description of data set [5]: Drug uptake in Sprague-Dawley rat humerus after 140 mins in presence of 5 mg/kg elacridar. Also noted: dose 5 mg/kg. The conditions noted are these: in vivo. It counts as ADME, organism-based. In short, it runs like this:
as §1

In data set [6] the test system is Plasma. The experiment in a line: Drug concentration in Sprague-Dawley rat plasma assessed as radiometabolites at 74 +/- 23 MBq after 10 mins by SPE assay relative to total plasma concentration. In kind it is ADME, cell-free. In short, it runs like this:
(§2)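 Female Sprague Dawley rats (n=3, isoflurane, no PET) given [18F] tracer i.v. (74±23 MBq). Blood drawn at 10, 20, 30 min and terminally at 40 min. Plasma centrifuged and run through SPE. Polar radiometabolites are counted as fractions 1+2 by gamma counter, as % of total plasma activity. At 40 min the MeOH fraction also went to reversed-phase HPLC.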

Data set [7] deals with Plasma. The data set is described as follows: Drug concentration in Sprague-Dawley rat plasma assessed as radiometabolites at 74 +/- 23 MBq after 20 mins by SPE assay relative to total plasma concentration. In kind it is ADME, cell-free. In short, it runs like this: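 Female Sprague-Dawley rats (n=3) under isoflurane, given i.v. [18F]-tracer (74±23 MBq, 17.2±3.9 nmol or 37±10 μg/kg unlabelled) without PET imaging. Arterial blood was drawn at 10, 20 and 30 min, with a terminal sample at 40 min. Plasma was obtained by centrifugation (3000×g, 5 min) and run through solid-phase extraction. The plasma, H2O and MeOH fractions were gamma-counted. Polar radiometabolites (fractions 1+2) are given as % of total plasma activity.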

The subject of data set [8] is Plasma. The experiment in a line: Drug concentration in Sprague-Dawley rat plasma assessed as radiometabolites at 74 +/- 23 MBq after 30 mins by SPE assay relative to total plasma concentration. As to conditions: 0.5 h. It counts as ADME, cell-free. In short, it runs like this: as §2
In data set [9] the test system is Plasma. The experiment in a line: Drug concentration in Sprague-Dawley rat plasma assessed as radiometabolites at 74 +/- 23 MBq after 40 mins by SPE assay relative to total plasma concentration. It counts as ADME, cell-free. In short, it runs like this: as §2
Data set [10] concerns Brain. The experiment in a line: Drug uptake in Sprague-Dawley rat brain after 40 mins by reversed-phase HPLC. It counts as ADME, tissue-based. As to conditions: in vivo. In short, it runs like this: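 Same rat group (n=3) injected i.v. with [18F] tracer and sacrificed at 40 min. Brain washed with ice-cold H2O, homogenized in 0.9% NaCl and extracted with CH3CN. Supernatant diluted 1:1 with 0.1% TFA and analysed by reversed-phase HPLC with UV 257 nm and radioactivity detection. Value is unchanged tracer as % of total brain radioactivity.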

The nature of data set [11]: Ratio of drug level in brain to blood in wild-type mouse. In kind it is ADME, tissue-based. In short, it runs like this:
(§3)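 Female FVB wild-type and Mdr1a/b(−/−)Bcrp1(−/−) mice (n=3 each), isoflurane-anaesthetised. [18F] tracer given via tail vein (6±1 MBq), 60 min dynamic microPET. Brain SUV at 50-60 min divided by whole-blood SUV; blood taken retro-orbitally at scan end and gamma-counted. Groups compared by 2-tailed t-test.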

The nature of data set [12]: Ratio of drug level in brain to blood in Mdr1a/b(-/-)/Bcrp1(-/-) mouse. In kind it is ADME, tissue-based. In short, it runs like this: as §3
Data set [13] is described as follows: Inhibition of human Pgp overexpressed in […]-MDR1 cells assessed as inhibition of R123 efflux after 60 mins. As to conditions: 1 h. In kind it is cell-based, MDCK-II.
The next data set concerns MDCK-II. The conditions noted are these: Homo sapiens, 3.7 uM.

Usually Kp stands for the ratio of the level in a tissue or fluid to that in plasma or blood. For orientation: IC50 means the concentration at which inhibition is half-maximal. As a reminder, the inhibition is the share of the control response that was lost under treatment.

Take `COc1cc2c(cc1OC)CN(CCc1ccc(NC(=O)c3ccc([18F])c4c(=O)c5cccc(OC)c5[nH]c34)cc1)CC2`: the SUV worked out at 0.46 in the data set with Brain [1]; 0.14 in the data set with Brain [2]; 1.14 with Brain [3]; 1.42 in [4]; 4.59 in [5]. The Cp in the data set with Plasma [6] is 6%; in the data set with Plasma [7], 6%; with Plasma [8], 12%; in the data set with Plasma [9] it was 13%. Besides, the Drug uptake in the data set with Brain [10] worked out at 93%. Moreover, the Kp in data set [11] turned out to be 1.5; in data set [12], 11.6.
On to `COc1cc2c(cc1OC)CN(CCc1ccc(NC(=O)c3cc(Cl)cc4c(=O)c5cccc(OC)c5[nH]c34)cc1)CC2`, for which the IC50 in [13] was determined as 1.4 µM.
Same read-out and setting: the figure for `COc1cc2c(cc1OC)CN(CCc1ccc(NC(=O)c3ccc(Cl)c4c(=O)c5cccc(OC)c5[nH]c34)cc1)CC2` is 3.8 µM; for `COc1cc2c(cc1OC)CN(CCc1ccc(NC(=O)c3cc(F)cc4c(=O)c5cccc(OC)c5[nH]c34)cc1)CC2` it is 0.6 µM; for `COc1cc2c(cc1OC)CN(CCc1ccc(NC(=O)c3ccc([N+](=O)[O-])c4c(=O)c5cccc(OC)c5[nH]c34)cc1)CC2` it is 1.6 µM.
In the data set on MDCK-II, `COc1cc2c(cc1OC)CN(CCc1ccc(NC(=O)c3cccc4c(=O)c5cccc(OC)c5[nH]c34)cc1)CC2` returned an inhibition of 100%.
For the compound `COc1cc2c(cc1OC)CN(CCc1ccc(NC(=O)c3ccc(F)c4c(=O)c5cccc(OC)c5[nH]c34)cc1)CC2`, the IC50 in data set [13] was found to be 1.7 µM.
